Test results from ChEMBL document CHEMBL1128256, “Synthesis, biological evaluation, and structure analysis of a series of new 1,5-anhydrohexitol nucleosides” (J Med Chem, 1995).
In brackets after ≈: the same amount, converted by molar mass.

How the values were obtained:
E6SM [1] = assay: Tested for the minimum inhibitory concentration required to reduce herpes simplex virus type 2 (HSV-2) strain 196 induced cytopathogenicity by 50%; format: functional; settings: Homo sapiens
Method in brief: (§1)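 Inhibition of virus-induced cytopathogenicity in human embryonic skin-muscle (E6SM) fibroblasts seeded in 96-well trays. Viruses were HSV-1 (KOS, F, McIntyre), TK- HSV-1 B2006, TK-/TK+ HSV-1 clinical isolate VMW-1837 and HSV-2 (G, 196, Lyons). […] MCC is the lowest concentration giving microscopically detectable alteration of normal cell morphology; highest concentration tested was 400 µg/mL.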

E6SM [2] = assay: Tested for the minimum inhibitory concentration required to reduce herpes simplex virus type 2 (HSV-2) strain G induced cytopathogenicity by 50%; format: functional; settings: Homo sapiens; method in brief: as §1
E6SM [3] = assay: Tested for the minimum inhibitory concentration required to reduce herpes simplex virus type 2 (HSV-2) strain Lyons induced cytopathogenicity by 50%; format: functional; settings: Homo sapiens; method in brief: as §1
E6SM [4] = assay: Tested for the minimum inhibitory concentration required to reduce herpes simplex virus type 1 (HSV-1) strain F induced cytopathogenicity by 50%.; format: functional; settings: Homo sapiens; method in brief: as §1
E6SM [5] = assay: Tested for the minimum inhibitory concentration required to reduce herpes simplex virus type 1 (HSV-1) strain KOS induced cytopathogenicity by 50%; format: functional; settings: Homo sapiens; method in brief: as §1
E6SM [6] = assay: Tested for the minimum inhibitory concentration required to reduce herpes simplex virus type 1 (HSV-1) strain McIntyre induced cytopathogenicity by 50%; format: functional; settings: Homo sapiens; method in brief: as §1
E6SM [7] = assay: Tested for the minimum inhibitory concentration required to reduce herpes simplex virus type 1 (TK/ TK+HSV-1) strain VMW-1837 induced cytopathogenicity by 50%; format: functional; settings: Homo sapiens; method in brief: as §1
E6SM [8] = assay: Tested for the minimum cytotoxic concentration required to cause a microscopically detectable alteration of normal cell morphology in human embryonic skin muscle (E6SM) fibroblast cell cultures; format: functional
Method in brief: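 Cytotoxicity in human embryonic skin-muscle (E6SM) fibroblasts seeded in 96-well trays, scored microscopically as altered normal cell morphology. Tested up to 400 µg/mL.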

E6SM [9] = assay: Tested for the minimum inhibitory concentration required to reduce thymidine kinase deficient herpes simplex virus type 1 (TK- HSV-1) strain B2006 induced cytopathogenicity by 50%; format: functional; settings: Homo sapiens; method in brief: as §1
HEL [10] = assay: Tested for the cytotoxic concentration, required to reduce cell growth by 50% in human embryonic lung (HEL) cells; format: functional
Method in brief: (§2)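 Virus plaque formation assay in human embryonic lung (HEL) cells seeded in 96-well trays. Targets were TK+ VZV (Oka, YS), TK- VZV (07/1, YS/R) and CMV (AD169, Davis). Value is the concentration that reduces plaque number by 50%. Cytotoxicity in HEL cells was taken as the concentration that reduces cell growth by 50%.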

HEL [11] = assay: Tested for the inhibitory concentration required to reduce TK+ Varicella-Zoster virus (TK+VZV) strain YS plaque formation by 50%; format: functional, cell-based; settings: Homo sapiens; method in brief: as §2
HEL [12] = assay: Tested for the inhibitory concentration required to reduce TK+varicella-zoster virus (TK+ VZV) strain OKA plaque formation by 50%; format: functional, cell-based; settings: Homo sapiens; method in brief: as §2
HEL [13] = assay: Tested for the inhibitory concentration required to reduce cytomegalovirus (CMV) strain Davis plaque formation by 50%; format: functional, cell-based; settings: Homo sapiens; method in brief: as §2
HEL [14] = assay: Tested for the inhibitory concentration required to reduce thymidine kinase deficient Varicella-Zoster virus (TK-VZV) strain 07/1 plaque formation by 50%; format: functional, cell-based; settings: Homo sapiens; method in brief: as §2
HEL [15] = assay: Tested for the inhibitory concentration required to reduce thymidine kinase deficient Varicella-Zoster virus (TK-VZV) strain YS/R plaque formation by 50%; format: functional, cell-based; settings: Homo sapiens; method in brief: as §2
HEL [16] = assay: Tested for the inhibitory concentration required to reduce cytomegalovirus (CMV) strain AD-169 plaque formation by 50%; format: functional, cell-based; settings: Homo sapiens; method in brief: as §2
E6SM [17] = assay: Tested for the minimum inhibitory concentration required to reduce herpes simplex virus type 2 (HSV-2) strain 196 induced cytopathogenicity by 50%.; format: functional; settings: Homo sapiens; method in brief: as §1
E6SM [18] = assay: Tested for the minimum inhibitory concentration required to reduce herpes simplex virus type 2 (HSV-2) strain G induced cytopathogenicity by 50%.; format: functional; settings: Homo sapiens; method in brief: as §1
E6SM [19] = assay: Tested for the minimum inhibitory concentration required to reduce herpes simplex virus type 2 (HSV-2) strain Lyons induced cytopathogenicity by 50%.; format: functional; settings: Homo sapiens; method in brief: as §1
E6SM [20] = assay: Tested for the minimum inhibitory concentration required to reduce herpes simplex virus type 1 (HSV-1) strain KOS induced cytopathogenicity by 50%.; format: functional; settings: Homo sapiens; method in brief: as §1
E6SM [21] = assay: Tested for the minimum inhibitory concentration required to reduce herpes simplex virus type 1 (HSV-1) strain McIntyre induced cytopathogenicity by 50%.; format: functional; settings: Homo sapiens; method in brief: as §1
E6SM [22] = assay: Tested for the minimum inhibitory concentration required to reduce herpes simplex virus type 1 (TK- / TK + HSV-1) strain VMW-1837 induced cytopathogenicity by 50%.; format: functional; settings: Homo sapiens; method in brief: as §1
E6SM [23] = assay: Tested for the minimum cytotoxic concentration required to cause a microscopically detectable alteration of normal cell morphology in human embryonic skin muscle (E6SM) fibroblast cell cultures.; format: functional; method in brief: as §1
E6SM [24] = assay: Tested for the minimum inhibitory concentration required to reduce thymidine kinase deficient herpes simplex virus type 1 (TK- HSV-1) strain B2006 induced cytopathogenicity by 50%.; format: functional; settings: Homo sapiens; method in brief: as §1
HEL [25] = assay: Tested for the cytotoxic concentration, required to reduce cell growth by 50% in human embryonic lung (HEL) cells.; format: functional; method in brief: as §2
HEL [26] = assay: Tested for the inhibitory concentration required to reduce cytomegalovirus (CMV) strain AD-169 plaque formation by 50%.; format: functional, cell-based; settings: Homo sapiens; method in brief: as §2
HEL [27] = assay: Tested for the inhibitory concentration required to reduce cytomegalovirus (CMV) strain Davis plaque formation by 50%.; format: functional, cell-based; settings: Homo sapiens; method in brief: as §2
HEL [28] = assay: Tested for the inhibitory concentration required to reduce thymidine kinase deficient Varicella-Zoster virus (TK- VZV) strain 07/1 plaque formation by 50%.; format: functional, cell-based; settings: Homo sapiens
HEL [29] = assay: Tested for the inhibitory concentration required to reduce thymidine kinase deficient Varicella-Zoster virus (TK- VZV) strain YS/R plaque formation by 50%.; format: functional, cell-based; settings: Homo sapiens
HEL [30] = assay: Tested for the inhibitory concentration required to reduce thymidine kinase plus Varicella-Zoster virus (TK+ VZV) strain OKA plaque formation by 50%.; format: functional, cell-based; settings: Homo sapiens; method in brief: as §2
HEL [31] = assay: Tested for the inhibitory concentration required to reduce thymidine kinase plus Varicella-Zoster virus (TK+ VZV) strain YS plaque formation by 50%; format: functional, cell-based; settings: Homo sapiens; method in brief: as §2
E6SM [32] = assay: Tested for the minimum inhibitory concentration required to reduce herpes simplex virus type 1 (TK+ / TK- HSV-1) strain VMW-1837 induced cytopathogenicity by 50%.; format: functional; settings: Homo sapiens; method in brief: as §1
HEL [33] = assay: Tested for the inhibitory concentration required to reduce TK+ Varicella-Zoster virus (TK+ VZV) strain OKA plaque formation by 50%.; format: functional, cell-based; settings: Homo sapiens
HEL [34] = assay: Tested for the inhibitory concentration required to reduce TK+ Varicella-Zoster virus (TK+ VZV) strain YS plaque formation by 50%; format: functional, cell-based; settings: Homo sapiens

Compound	MIC (E6SM [4]) [µg/mL]	MIC (E6SM [17]) [µg/mL]	MIC (E6SM [18]) [µg/mL]	MIC (E6SM [19]) [µg/mL]	MIC (E6SM [20]) [µg/mL]	MIC (E6SM [21]) [µg/mL]	MCC (E6SM [23]) [µg/mL]	MIC (E6SM [24]) [µg/mL]	CC50 (HEL [25]) [µg/mL]	IC50 (HEL [26]) [µg/mL]	IC50 (HEL [27]) [µg/mL]	IC50 (HEL [28]) [µg/mL]	IC50 (HEL [29]) [µg/mL]	further results
OCC1OCC(n2cnc3c(O)ncnc32)CC1O (stereo not drawn)	300 (≈ 1130 µM)	–	–	–	–	–	–	–	–	–	–	–	–	MIC (E6SM [1]): 300 µg/mL (≈ 1130 µM); MIC (E6SM [2]): > 400 µg/mL; MIC (E6SM [3]): 300 µg/mL (≈ 1130 µM); MIC (E6SM [5]): > 400 µg/mL; MIC (E6SM [6]): > 400 µg/mL; MIC (E6SM [7]): 300 µg/mL (≈ 1130 µM); MCC (E6SM [8]): > 400 µg/mL; MIC (E6SM [9]): > 400 µg/mL; CC50 (HEL [10]): > 50 µg/mL; IC50 (HEL [11]): 25 µg/mL (≈ 93.9 µM); IC50 (HEL [12]): > 40 µg/mL; IC50 (HEL [13]): > 40 µg/mL; IC50 (HEL [14]): > 40 µg/mL; IC50 (HEL [15]): > 40 µg/mL; IC50 (HEL [16]): > 40 µg/mL
O=c1ccn(C2COC(CO)C(O)C2)c(=O)[nH]1 (stereo not drawn)	> 400	> 400	> 400	> 400	> 400	> 400	> 400	> 400	> 50	> 40	> 40	> 40	> 40	MIC (E6SM [22]): > 400 µg/mL; IC50 (HEL [30]): > 40 µg/mL; IC50 (HEL [31]): > 40 µg/mL
O=c1[nH]c(=O)n(C2COC(CO)C(O)C2)cc1F (stereo not drawn)	> 400	> 400	> 400	> 400	> 400	> 400	> 400	> 400	> 50	> 40	> 40	> 40	40 (≈ 154 µM)	MIC (E6SM [32]): 300 µg/mL (≈ 1150 µM); IC50 (HEL [33]): 40 µg/mL (≈ 154 µM); IC50 (HEL [34]): > 40 µg/mL
